Data on 17 compounds can be found in publication PMC4708961 (Drug Design, Development and Therapy, 2016).

The conditions of series [1]: experimental rats; cited from earlier work.
Series [2] is described as follows: Bioavailability study after oral administration in mice. It is filed as in vivo. Put shortly: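 Swiss Webster mice aged 20–25 weeks, in control and test groups (n=5), were dosed orally by dosing needle at 3 mg per 30 g body weight; a comparator group received 2 g/kg orally. Plasma was precipitated with 40% methanol and spun at 14,000 rpm for 10 min. The supernatant was run on RP-Amide HPLC (50 mmol/L NaH2PO4 pH 4.3 to 70% acetonitrile gradient, 0.7 mL/min) with electrochemical detection.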

A further series deals with isolated rat hearts. Kind of series: Vasodilator activity on isolated rat hearts. The following applies: 10 μg test compound.
A further series can be described thus: NO donor activity. The following applies: 100 μmol, phosphate buffer pH 7.4, 5 mM L-cysteine, 3 hours at 37°C. Put shortly:
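Test compound in DMSO (100 μmol) was added to 50 mM phosphate buffer pH 7.4 with 5 mM L-cysteine hydrochloride and held 3 h at 37°C. Griess reagent was then added, and absorbance at 550 nm was read after 20 min against a 5–50 μM sodium nitrite calibration curve. Release was expressed as mol nitrite detected per mol test compound ×100.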

Another series addresses T1, ACE (Oryctolagus cuniculus, UniProt P12822).
T1 sequence (P12822 34-1310): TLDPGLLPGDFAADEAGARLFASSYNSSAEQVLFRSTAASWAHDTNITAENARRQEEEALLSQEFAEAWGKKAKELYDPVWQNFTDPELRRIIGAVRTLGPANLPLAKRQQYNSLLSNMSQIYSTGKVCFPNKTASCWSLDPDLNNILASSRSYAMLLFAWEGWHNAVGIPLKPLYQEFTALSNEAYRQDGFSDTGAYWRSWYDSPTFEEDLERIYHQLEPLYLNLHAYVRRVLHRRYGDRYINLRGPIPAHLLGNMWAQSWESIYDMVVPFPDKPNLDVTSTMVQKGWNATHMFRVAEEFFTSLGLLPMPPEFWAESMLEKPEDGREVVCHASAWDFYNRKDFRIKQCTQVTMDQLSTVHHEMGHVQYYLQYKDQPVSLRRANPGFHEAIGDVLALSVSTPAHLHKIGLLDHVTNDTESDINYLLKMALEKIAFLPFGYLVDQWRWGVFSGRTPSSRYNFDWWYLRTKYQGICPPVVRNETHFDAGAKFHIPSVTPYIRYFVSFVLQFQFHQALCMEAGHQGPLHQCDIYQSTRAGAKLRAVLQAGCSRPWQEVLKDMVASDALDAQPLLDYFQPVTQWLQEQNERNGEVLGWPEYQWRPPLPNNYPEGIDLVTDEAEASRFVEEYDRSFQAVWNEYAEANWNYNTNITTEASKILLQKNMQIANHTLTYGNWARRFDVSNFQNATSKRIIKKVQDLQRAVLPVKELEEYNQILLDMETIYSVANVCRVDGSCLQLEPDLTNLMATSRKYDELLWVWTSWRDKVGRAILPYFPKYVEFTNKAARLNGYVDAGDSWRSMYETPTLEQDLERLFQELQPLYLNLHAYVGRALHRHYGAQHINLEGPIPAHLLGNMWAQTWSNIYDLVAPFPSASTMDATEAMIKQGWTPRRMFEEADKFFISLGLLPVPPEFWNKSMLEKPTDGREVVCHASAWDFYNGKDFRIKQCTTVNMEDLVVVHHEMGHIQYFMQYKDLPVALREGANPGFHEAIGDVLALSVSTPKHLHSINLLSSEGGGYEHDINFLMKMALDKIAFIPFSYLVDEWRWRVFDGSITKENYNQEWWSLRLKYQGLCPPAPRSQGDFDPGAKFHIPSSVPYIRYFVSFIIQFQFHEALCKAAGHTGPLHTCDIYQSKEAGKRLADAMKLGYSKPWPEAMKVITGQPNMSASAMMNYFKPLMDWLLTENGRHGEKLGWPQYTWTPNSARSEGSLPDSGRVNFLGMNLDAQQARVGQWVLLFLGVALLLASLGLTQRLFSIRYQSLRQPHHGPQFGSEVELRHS
Kind of series: In vitro ACE inhibition assay. It is filed as biochemical. The following applies: IC50, ACE from rabbit lung acetone powder; substrate HHL.

[3] abbreviates: isolated rat heart, BaCl2-induced reduction.
Where [4] appears, read: mice, 3 mg per 30 g body weight.

Turning to `COc1cc(/C=C/C(=O)CC(=O)/C=C/c2ccc(O)c(OC)c2)ccc1O` [curcumin], in series [1], the oral bioavailability result is “very poor”. Besides, the “time until first observed in the blood” value in series [2] (curcumin 2 g/kg) was roughly 80 min. For the same compound, in the series with isolated rat hearts, the heart rate entry was “did not result in any significant changes”. In addition, in the series on isolated rat hearts (setting [3]), the cardiac output result is given as “did not result in any significant changes” and the stroke volume entry is reported as “did not result in any significant changes”. Moreover, in the series “NO donor activity”, the “NO donor activity (percentage of NO2)” value is given as “did not result in any significant changes”.

Regarding `CCN1C/C(=C\c2ccc([N+](=O)[O-])cc2)C(=O)/C(=C/c2ccc([N+](=O)[O-])cc2)C1` [Compound 4m, (3E,5E)-1-ethyl-3,5-bis(4-nitrobenzylidene)piperidin-4-one], inhibition against ACE was half-maximal at 95.1 µM (IC50).

Regarding `CCN1C/C(=C\c2ccccc2)C(=O)/C(=C/c2ccccc2)C1` [Compound 4a, (3E,5E)-3,5-dibenzylidene-1-ethylpiperidin-4-one], the IC50 (in general, the concentration that inhibits the measured activity by half) against ACE was determined as 50.9 µM.

On ACE, `CCCCN1C/C(=C\c2ccc(O)c(O)c2)C(=O)/C(=C/c2ccc(O)c(O)c2)C1` [Compound 4g, (3E,5E)-1-butyl-3,5-bis(3,4-dihydroxybenzylidene) piperidin-4-one] came in with an IC50 of 41.3 µM.

`CCCCN1C/C(=C\c2ccc([N+](=O)[O-])cc2)C(=O)/C(=C/c2ccc([N+](=O)[O-])cc2)C1` [Compound 4o, (3E,5E)-1-butyl-3,5-bis(4-nitrobenzylidene)piperidin-4-one] showed a concentration for half-maximal inhibition (IC50) against ACE of 131 µM.

In turn, `CCCCN1C/C(=C\c2ccccc2)C(=O)/C(=C/c2ccccc2)C1` [Compound 4c, (3E,5E)-3,5-dibenzylidene-1-butylpiperidin-4-one] registered an IC50 at ACE of 64.4 µM.

For the compound `CCCN1C/C(=C\c2cc(OC)c(OC)c(OC)c2)C(=O)/C(=C/c2cc(OC)c(OC)c(OC)c2)C1` [Compound 4j, (3E,5E)-1-propyl-3,5-bis(3,4,5-trimethoxybenzylidene) piperidin-4-one], at ACE, the midpoint of inhibition, the IC50, lay at 1.23 µM. In series [2] (mice), the in vivo bioavailability entry is given as “better in vivo bioavailability compared with curcumin”. Besides, in series [2] (setting [4]), the plasma concentration is 35 µM and the “time until first detected in plasma” value is 10 min.

On ACE, `CCN1C/C(=C\c2ccc(O)c(O)c2)C(=O)/C(=C/c2ccc(O)c(O)c2)C1` [Compound 4e, (3E,5E)-3,5-bis(3,4-dihydroxybenzylidene)-1-ethylpiperidin-4-one] returned an IC50 of 32.2 µM.

Regarding `CCCCN1C/C(=C\c2cc(OC)c(OC)c(OC)c2)C(=O)/C(=C/c2cc(OC)c(OC)c(OC)c2)C1` [Compound 4k, (3E,5E)-1-butyl-3,5-bis(3,4,5-trimethoxybenzylidene) piperidin-4-one], 4.45 µM corresponded to half-maximal inhibition at ACE (IC50).

In the case of `CCCN1C/C(=C\c2ccc([N+](=O)[O-])cc2)C(=O)/C(=C/c2ccc([N+](=O)[O-])cc2)C1` [Compound 4n, (3E,5E)-3,5-bis(4-nitrobenzylidene)-1-propylpiperidin-4-one], the IC50 at ACE amounted to 90.2 µM.

At ACE, `CCCCCN1C/C(=C\c2ccccc2)C(=O)/C(=C/c2ccccc2)C1` [Compound 4d, (3E,5E)-3,5-dibenzylidene-1-pentylpiperidin-4-one] displayed an IC50 of 78.5 µM.

For the compound `CCCCCN1C/C(=C\c2cc(OC)c(OC)c(OC)c2)C(=O)/C(=C/c2cc(OC)c(OC)c(OC)c2)C1` [Compound 4l, (3E,5E)-1-pentyl-3,5-bis(3,4,5-trimethoxybenzylidene) piperidin-4-one], half-maximal inhibition against ACE (IC50) was put at 6.65 µM. Moreover, the “NO donor activity (percentage of NO2)” value in “NO donor activity” is given as “highest donor activity”.

For `CCN1C/C(=C\c2cc(OC)c(OC)c(OC)c2)C(=O)/C(=C/c2cc(OC)c(OC)c(OC)c2)C1` [Compound 4i, (3E,5E)-1-ethyl-3,5-bis(3,4,5-trimethoxybenzylidene) piperidin-4-one], on ACE, the midpoint of inhibition, the IC50, lay at 3.21 µM.

In turn, `CCCCCN1C/C(=C\c2ccc([N+](=O)[O-])cc2)C(=O)/C(=C/c2ccc([N+](=O)[O-])cc2)C1` [Compound 4p, (3E,5E)-3,5-bis(4-nitrobenzylidene)-1-pentylpiperidin-4-one] yielded an IC50 against ACE of 120 µM.

On to `CCCN1C/C(=C\c2ccc(O)c(O)c2)C(=O)/C(=C/c2ccc(O)c(O)c2)C1` [Compound 4f, (3E,5E)-3,5-bis(3,4-dihydroxybenzylidene)-1-propylpiperidin-4-one], for which the midpoint of inhibition on ACE, the IC50, lay at 20.1 µM.

Compound `CCCCCN1C/C(=C\c2ccc(O)c(O)c2)C(=O)/C(=C/c2ccc(O)c(O)c2)C1` [Compound 4h, (3E,5E)-3,5-bis(3,4-dihydroxybenzylidene)-1-pentylpiperidin-4-one] gave an IC50 at ACE of 48.6 µM.

For the compound `CCCN1C/C(=C\c2ccccc2)C(=O)/C(=C/c2ccccc2)C1` [Compound 4b, (3E,5E)-3,5-dibenzylidene-1-propylpiperidin-4-one], at ACE, it took 51.1 µM to reach half-maximal inhibition (IC50).
